Measurements as given in the array DNA melting data of Ke et al. (doi:10.1101/2024.01.08.574731).

Columns and labels:
[1] = melting temperature; fluorescence melt of hairpins on a sequencing array, two-state fit, raised by 9.35 °C to match UV melts; settings: sodium 0.088 M
Summary of the method: (§1)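 In 50 mM Na-HEPES pH 8.0 containing 25 mM NaCl, hairpins from the library on a sequenced MiSeq flow cell were imaged for Cy3 fluorescence at 2.5 °C steps up to 60 °C, with Cy3 and quencher oligos annealed. After normalisation to pre-quench Cy3 and to control constructs, two-state fits with bootstrapping gave melting temperature and folding enthalpy. Four replicates were combined by inverse-variance weighting, and fitted temperatures were shifted up by 9.35 °C to match UV melts.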

[2] = folding enthalpy; higher = less favourable; fluorescence melt of hairpins on a sequencing array, two-state fit; settings: sodium 0.088 M
Summary of the method: as §1

| Sequence | Tm [1] | folding enthalpy [2] |
| --- | --- | --- |
| GTGTAGGAAACTACAC ((((((....)))))) | 53.5 °C | -38.1 kcal/mol |
| GTGTAGGGAAACCTATAC ((.((((....)))).)) | 38.2 °C | -24.8 kcal/mol |
| GTGTAGTCGAAAGACCAC (((..(((....)))))) | 42.1 °C | -19.5 kcal/mol |
| GTGTATCGAAAGATCAC (((.(((....)))))) | 46 °C | -29.4 kcal/mol |
| GTGTATCGAAAGATCCAC (((.(((....))).))) | 41.2 °C | -33.5 kcal/mol |
| GTGTATGCGAAAGCACAC (((..(((....)))))) | 45.4 °C | -22.1 kcal/mol |
| GTGTATTCGAAAGAACAC (((..(((....)))))) | 32.8 °C | -19.1 kcal/mol |
| GTGTCAACGAAAGTTCAC (((..(((....)))))) | 29.8 °C | -8.71 kcal/mol |
| GTGTCAGGAAACTGACAC (((((((....))))))) | 66.4 °C | -37 kcal/mol |
| GTGTCCACGAAAGTGCAC (((..(((....)))))) | 39.3 °C | -15.1 kcal/mol |
| GTGTCCCCGAAAGGGCAC (((..(((....)))))) | 49.6 °C | -21.4 kcal/mol |
| GTGTCCGAAAGGAAACAC ((((((....)))..))) | 46.5 °C | -22.4 kcal/mol |
| GTGTCCGAAAGGAACCAC ((((((....)))..))) | 35.3 °C | -12.6 kcal/mol |
| GTGTCCGAAAGGAATCAC ((((((....)))..))) | 34.3 °C | -17.3 kcal/mol |
| GTGTCCGAAAGGACTCAC ((((((....)))..))) | 39.4 °C | -10 kcal/mol |
| GTGTCCGAAAGGAGCCAC ((((((....)))..))) | 33.5 °C | -14.5 kcal/mol |
| GTGTCCGGAAACGAACAC ((((.((....)).)))) | 45.4 °C | -32.5 kcal/mol |
| GTGTCGACGAAAGTCCAC (((..(((....)))))) | 37.2 °C | -17.8 kcal/mol |
| GTGTCGGCGAAAGCCCAC (((..(((....)))))) | 43.8 °C | -13.5 kcal/mol |
| GTGTCGGGAAACCGATGC (..((((....))))..) | 46 °C | -23.8 kcal/mol |
| GTGTCTCCGAAAGGACAC (((..(((....)))))) | 45.7 °C | -25.1 kcal/mol |
| GTGTCTGCGAAAGCACAC (((..(((....)))))) | 43.8 °C | -14.6 kcal/mol |
| GTGTCTGGAAACAGATGC (..((((....))))..) | 40.2 °C | -20.7 kcal/mol |

| Sequence | Tm [1] | folding enthalpy [2] |
| --- | --- | --- |
| GTGTGAGAAATCACAC ((((((....)))))) | 55.8 °C | -30.9 kcal/mol |
| GTGTGAGGAAACCCACAC (((((.(....).))))) | 48.3 °C | -31.7 kcal/mol |
| GTGTGCGAAAGCACCAC ((((((....))).))) | 51 °C | -9.37 kcal/mol |
| GTGTGCGAAAGCACTCAC ((((((....)))..))) | 41.8 °C | -8.88 kcal/mol |
| GTGTGCGAAAGCAGCAC ((((((....))).))) | 52.5 °C | -20.1 kcal/mol |
| GTGTGCGAAAGCATGCAC ((((((....)))..))) | 45.1 °C | -16.1 kcal/mol |
| GTGTGCGGAAACGCATAC ((.((((....)))).)) | 54.6 °C | -37 kcal/mol |
| GTGTGGAAACACAC (((((....))))) | 60.6 °C | -25.8 kcal/mol |
| GTGTGGCGAAAGCCCCAC (((.(((....))).))) | 51.3 °C | -23.5 kcal/mol |
| GTGTGGGGAAACCCATAC ((.((((....)))).)) | 49.2 °C | -30.9 kcal/mol |
| GTGTGGGGAAACCTACAC ((((.((....)).)))) | 50.6 °C | -32.6 kcal/mol |
| GTGTGGGGAAACCTGCAC (((..((....))..))) | 44.8 °C | -31.9 kcal/mol |
| GTGTGTACGAAAGTACAC (((..(((....)))))) | 64.2 °C | -14.8 kcal/mol |
| GTGTGTGGAAACGCATAC ((.((.(....).)).)) | 36 °C | -22.9 kcal/mol |
| GTGTTAACGAAAGTTCAC (((..(((....)))))) | 34.9 °C | -12.5 kcal/mol |
| GTGTTACGAAAGTATCAC (((.(((....))).))) | 46.8 °C | -30.7 kcal/mol |
| GTGTTAGCGAAAGCTCAC (((..(((....)))))) | 44.2 °C | -21.9 kcal/mol |
| GTGTTCCGAAAGGATCAC (((.(((....))).))) | 51.5 °C | -34.4 kcal/mol |
| GTGTTCGAAAGAAAACAC ((((((....)))..))) | 38.2 °C | -22.6 kcal/mol |
| GTGTTCGAAAGAACAC ((((((....)))))) | 68.6 °C | -31.5 kcal/mol |
| GTGTTCGAAAGAATACAC ((((((....)))..))) | 42.6 °C | -22.9 kcal/mol |
| GTGTTCGGAAACGAACAC (((((((....))))))) | 67.9 °C | -36.3 kcal/mol |
| GTGTTCGGAAACGAATAC ((.((((....)))).)) | 49.2 °C | -31.7 kcal/mol |

| Sequence | Tm [1] | folding enthalpy [2] |
| --- | --- | --- |
| GTGTTGGGAAACCAACGC (.(((((....))))).) | 54.2 °C | -32.8 kcal/mol |
| GTGTTGGGAAACTAACGC (.(((.(....).))).) | 35.9 °C | -25.5 kcal/mol |
| GTGTTTCGAAAGAACAC (((.(((....)))))) | 46.9 °C | -32.3 kcal/mol |
| GTTAAAGCGAAAGCTAAC (((..(((....)))))) | 35.6 °C | -10.3 kcal/mol |
| GTTAACCGAAAGGTAAAC (((.(((....))).))) | 41.9 °C | -25.2 kcal/mol |
| GTTAACGAAAGTTAAAC ((((((....))).))) | 36 °C | -16.7 kcal/mol |
| GTTAACGAAAGTTCAAC ((((((....))).))) | 26.5 °C | -12.2 kcal/mol |
| GTTAACGAAAGTTGAAC ((((((....))).))) | 28.2 °C | -12.8 kcal/mol |
| GTTAACGCGAAAGCGAAC (((..(((....)))))) | 32.9 °C | -8.96 kcal/mol |
| GTTAACGGAAACGCTAAC ((((.((....)).)))) | 36.2 °C | -28.1 kcal/mol |
| GTTAACGGAAACGTTGAC ((.((((....)))).)) | 46.3 °C | -26.9 kcal/mol |
| GTTAAGGAAACTTAAC ((((((....)))))) | 43 °C | -29 kcal/mol |
| GTTAATGGAAACGTTAAC (((((.(....).))))) | 35.7 °C | -29.2 kcal/mol |
| GTTACACGAAAGTGGAAC (((.(((....))).))) | 56.7 °C | -36.7 kcal/mol |
| GTTACAGGAAACCGTAAC (((((.(....).))))) | 39.4 °C | -35.6 kcal/mol |
| GTTACAGGAAACTGTAAC (((((((....))))))) | 55.5 °C | -42.8 kcal/mol |
| GTTACCGAAAGGTTAAAC ((((((....)))..))) | 30.6 °C | -9.83 kcal/mol |
| GTTACCGGAAACGGTAAC (((((((....))))))) | 63.2 °C | -42.4 kcal/mol |
| GTTACGCGAAAGCGAAC (((.(((....)))))) | 40 °C | -13.7 kcal/mol |
| GTTACGCGAAAGCGGAAC (((.(((....))).))) | 67.5 °C | -26.8 kcal/mol |
| GTTACGGAAACGTAAC ((((((....)))))) | 56.8 °C | -38.1 kcal/mol |
| GTTACGGCGAAAGCCAAC (((..(((....)))))) | 25 °C | -8.79 kcal/mol |
| GTTACGGGAAACCGTAGC (.(((((....))))).) | 48.5 °C | -18.3 kcal/mol |

| Sequence | Tm [1] | folding enthalpy [2] |
| --- | --- | --- |
| GTTACGTCGAAAGACAAC (((..(((....)))))) | 24.5 °C | -10.3 kcal/mol |
| GTTACTCGAAAGAGGAAC (((.(((....))).))) | 53.6 °C | -36.2 kcal/mol |
| GTTAGCCCGAAAGGGAAC (((..(((....)))))) | 28.1 °C | -11.5 kcal/mol |
| GTTAGCGGAAACGCTAAC (((((((....))))))) | 66.7 °C | -42.7 kcal/mol |
| GTTAGCGGAAACGCTGAC ((.((((....)))).)) | 52.3 °C | -29.4 kcal/mol |
| GTTAGGAAACTAAC (((((....))))) | 41.4 °C | -15.7 kcal/mol |
| GTTAGGACGAAAGTCAAC (((..(((....)))))) | 28.8 °C | -10.7 kcal/mol |
| GTTAGGCGAAAGCCAAAC (((.(((....))).))) | 50.3 °C | -15.9 kcal/mol |
| GTTAGGGGAAACCCTAAC (((((((....))))))) | 57.9 °C | -40.5 kcal/mol |
| GTTAGGGGAAACTCTAAC (((((.(....).))))) | 38.3 °C | -29.2 kcal/mol |
| GTTAGGTCGAAAGACAAC (((..(((....)))))) | 27.2 °C | -11.1 kcal/mol |
| GTTAGTCGAAAGACAAAC (((.(((....))).))) | 41.2 °C | -21.9 kcal/mol |
| GTTAGTCGAAAGACAAC (((.(((....)))))) | 39.5 °C | -20.4 kcal/mol |
| GTTATCCGAAAGGAGAAC (((.(((....))).))) | 51.1 °C | -37.4 kcal/mol |
| GTTATCGAAAGATAAAC ((((((....))).))) | 32.9 °C | -20.9 kcal/mol |
| GTTATCGAAAGATATAAC ((((((....)))..))) | 29.3 °C | -11.3 kcal/mol |
| GTTATGACGAAAGTCAAC (((..(((....)))))) | 26.2 °C | -10.5 kcal/mol |
| GTTATGGGAAACCATGAC ((.((((....)))).)) | 43.5 °C | -34.4 kcal/mol |
| GTTATTCCGAAAGGAAAC (((..(((....)))))) | 21.5 °C | -7.61 kcal/mol |
| GTTATTCGAAAGAAAAAC (((.(((....))).))) | 29.9 °C | -19.6 kcal/mol |
| GTTATTCGAAAGAAGAAC (((.(((....))).))) | 42.7 °C | -28.3 kcal/mol |
| GTTATTGAAAAATAAC ((((((....)))))) | 37.5 °C | -25 kcal/mol |
